Results collected from several papers.
Lines come from different studies, so protocols differ.
Target: cAMP-dependent protein kinase catalytic subunit alpha (PRKACA, Homo sapiens, UniProt P17612)

Cn1cc(-c2cc(F)cc(N3CCn4c(cc5c4CCCC5)C3=O)c2CO)cc(Nc2ccc(N3CCN(C4COC4)CC3)cn2)c1=O — inhibition (enzyme activity; inhibitor; 0.1 µM): 6%
C#Cc1n[nH]c2c(-c3cn([C@@H](C)c4ccccc4)c(=O)[nH]c3=O)cc(F)cc12 — inhibition (enzyme activity; inhibitor; 0.1 µM): 0%
Nc1ncnc2c1ncn2[C@@H]1O[C@H](COP(=O)(O)OP(=O)(O)OP(=O)(O)O)[C@@H](O)[C@H]1O — Km (enzyme activity; substrate; pH 7.4): 16.9 µM
Nc1ncc(-c2nc(N3CCOCC3)nc(N3CCOCC3)n2)c(C(F)F)n1 — remaining binding (binding; competition with immobilised ligand; 10 µM): 85%
C#Cc1n[nH]c2c(-c3cn(C(C)c4ccccn4)c(=O)[nH]c3=O)cc(F)cc12 (stereo not shown) — inhibition (enzyme activity; inhibitor; 1 µM): 15.6%
Cn1cncc1[C@@](O)(COc1ccc(C#N)cc1-c1ccc(OC(F)(F)F)cc1)c1ccc(C#N)cc1 — remaining binding (cell-free assay; competition with immobilised ligand; 1 µM): 94%
Cc1nn(C)cc1-c1nc2c(N3CCN(Cc4ccc(Cl)cc4)CC3)c(Cl)cnc2[nH]1 — remaining binding (binding; competition with immobilised ligand; 1 µM): 57%
COc1ncccc1-c1cnn2ccc(N3CCN(C(=O)OC(C)C)CC3)nc12 — remaining binding (binding; competition with immobilised ligand; 1 µM): 66%
O=c1[nH]c2ccccc2n1C1CCN(Cc2ccc(-c3[nH]c4cc5ncnc5cc4nc3-c3ccccc3)cc2)CC1 — remaining signal (cell-free assay; 0.5 µM): 106%
Cn1cc(-c2cccc(N3CCc4c(sc5c4CC(C)(C)C5)C3=O)c2CO)cc(Nc2ccncn2)c1=O — inhibition (enzyme activity; inhibitor; 1 µM): -3%
